Data taken from ChEMBL document CHEMBL3792365, “Dioxol and dihydrodioxin analogs of 2- and 3-phenylacetonitriles as potent anti-cancer agents with nanomolar activity against a variety of human cancer cells” (2016).

Assays:
Assay type in all cases: functional
MCF7 = assay: Growth inhibition of human MCF7 cells at 10 uM after 48 hrs by sulforhodamine B assay; conditions: MCF7, 48 h, values are per cent of control
[1] = Growth inhibition of human PC3 cells after 48 hrs by sulforhodamine B assay; conditions: PC-3, 48 h
How it was run: (§1)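 Five-dose concentration series run across a panel of 60 human tumour cell lines. GI50 is taken as the drug concentration giving a 50% reduction in net protein increase relative to untreated control cells.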

[2] = Growth inhibition of human SNB19 cells after 48 hrs by sulforhodamine B assay; conditions: SNB-19, 48 h; how it was run: as §1
[3] = Growth inhibition of human SF268 cells after 48 hrs by sulforhodamine B assay; conditions: SF-268, 48 h; how it was run: as §1
SK-MEL-28 = assay: Growth inhibition of human SK-MEL-28 cells after 48 hrs by sulforhodamine B assay; conditions: SK-MEL-28, 48 h; how it was run: as §1
[4] = Growth inhibition of human HL-60(TB) cells after 48 hrs by sulforhodamine B assay; conditions: HL-60, 48 h
How it was run: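 Five-dose study across the 60-cell human tumour panel. GI50 is the drug concentration giving a 50% reduction in net protein increase relative to control cells.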

[5] = Growth inhibition of human OVCAR3 cells at 10 uM after 48 hrs by sulforhodamine B assay; conditions: OVCAR-3, 48 h, values are per cent of control
NCI-H522 [6] = assay: Growth inhibition of human NCI-H522 cells at 10 uM after 48 hrs by sulforhodamine B assay; conditions: NCI-H522, 48 h, values are per cent of control
[7] = Growth inhibition of human MOLT4 cells at 10 uM after 48 hrs by sulforhodamine B assay; conditions: MOLT-4, 48 h, values are per cent of control
[8] = Growth inhibition of human UACC62 cells after 48 hrs by sulforhodamine B assay; conditions: UACC-62, 48 h
How it was run: (§2)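 Five-dose testing across the 60-line human tumour cell panel. GI50 is the drug concentration that gives a 50% reduction in net protein increase relative to control cells.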

NCI-H522 [9] = assay: Growth inhibition of human NCI-H522 cells after 48 hrs by sulforhodamine B assay; conditions: NCI-H522, 48 h; how it was run: as §1
[10] = Growth inhibition of human NCI-ADR-RES cells at 10 uM after 48 hrs by sulforhodamine B assay; conditions: values are per cent of control
[11] = Growth inhibition of human SKOV3 cells after 48 hrs by sulforhodamine B assay; conditions: SK-OV-3, 48 h; how it was run: as §1
KM12 = assay: Growth inhibition of human KM12 cells after 48 hrs by sulforhodamine B assay; conditions: KM12, 48 h
How it was run: (§3)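 Five-dose testing against a 60-line human tumor cell panel. GI50 is the drug concentration giving a 50% reduction in net protein increase relative to untreated control cells.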

MDA-MB-435 = assay: Growth inhibition of human MDA-MB-435 cells after 48 hrs by sulforhodamine B assay; conditions: MDA-MB-435, 48 h; how it was run: as §3
[12] = Growth inhibition of human Hs 578T cells after 48 hrs by sulforhodamine B assay; how it was run: as §3
[13] = Growth inhibition of human UO31 cells after 48 hrs by sulforhodamine B assay; conditions: UO-31, 48 h; how it was run: as §2
[14] = Growth inhibition of human HCC2998 cells at 10 uM after 48 hrs by sulforhodamine B assay; conditions: HCC 2998, 48 h, values are per cent of control
CCRF-CEM [15] = assay: Growth inhibition of human CCRF-CEM cells after 48 hrs by sulforhodamine B assay; how it was run: as §3
[16] = Growth inhibition of human MOLT4 cells after 48 hrs by sulforhodamine B assay; conditions: MOLT-4, 48 h; how it was run: as §1
CCRF-CEM [17] = assay: Growth inhibition of human CCRF-CEM cells at 10 uM after 48 hrs by sulforhodamine B assay; conditions: values are per cent of control
[18] = Growth inhibition of human SF539 cells after 48 hrs by sulforhodamine B assay; conditions: SF-539, 48 h; how it was run: as §1
[19] = Growth inhibition of human SF268 cells at 10 uM after 48 hrs by sulforhodamine B assay; conditions: SF-268, 48 h, values are per cent of control
U-251 = assay: Growth inhibition of human U251 cells at 10 uM after 48 hrs by sulforhodamine B assay; conditions: U-251, 48 h, values are per cent of control
[20] = Growth inhibition of human RPMI8226 cells at 10 uM after 48 hrs by sulforhodamine B assay; conditions: RPMI-8226, 48 h, values are per cent of control
MDA-MB-468 [21] = assay: Growth inhibition of human MDA-MB-468 cells after 48 hrs by sulforhodamine B assay; conditions: MDA-MB-468, 48 h; how it was run: as §3
NCI-H23 = assay: Growth inhibition of human NCI-H23 cells after 48 hrs by sulforhodamine B assay; conditions: NCI-H23, 48 h; how it was run: as §1
MDA-MB-468 [22] = assay: Growth inhibition of human MDA-MB-468 cells at 10 uM after 48 hrs by sulforhodamine B assay; conditions: MDA-MB-468, 48 h, values are per cent of control
Malme-3M = assay: Growth inhibition of human MALME-3M cells at 10 uM after 48 hrs by sulforhodamine B assay; conditions: values are per cent of control
[23] = Growth inhibition of human COLO205 cells after 48 hrs by sulforhodamine B assay; conditions: COLO 205, 48 h; how it was run: as §3
M14 = assay: Growth inhibition of human M14 cells after 48 hrs by sulforhodamine B assay; conditions: M14, 48 h; how it was run: as §3
[24] = Growth inhibition of human TK10 cells at 10 uM after 48 hrs by sulforhodamine B assay; conditions: TK-10, 48 h, values are per cent of control
[25] = Growth inhibition of human RPMI8226 cells after 48 hrs by sulforhodamine B assay; conditions: RPMI-8226, 48 h; how it was run: as §1
[26] = Growth inhibition of human HL-60(TB) cells at 10 uM after 48 hrs by sulforhodamine B assay; conditions: HL-60, 48 h, values are per cent of control
[27] = Growth inhibition of human HCT15 cells after 48 hrs by sulforhodamine B assay; conditions: HCT-15, 48 h; how it was run: as §3
[28] = Growth inhibition of human UACC257 cells at 10 uM after 48 hrs by sulforhodamine B assay; conditions: UACC-257, 48 h, values are per cent of control
MDA-MB-231 = assay: Growth inhibition of human MDA-MB-231 cells after 48 hrs by sulforhodamine B assay; conditions: MDA-MB-231, 48 h; how it was run: as §3
[29] = Growth inhibition of human PC3 cells at 10 uM after 48 hrs by sulforhodamine B assay; conditions: PC-3, 48 h, values are per cent of control
T47D = assay: Growth inhibition of human T47D cells at 10 uM after 48 hrs by sulforhodamine B assay; conditions: values are per cent of control
[30] = Growth inhibition of human Caki1 cells after 48 hrs by sulforhodamine B assay; conditions: CAKI-1, 48 h; how it was run: as §3
[31] = Growth inhibition of human SKOV3 cells at 10 uM after 48 hrs by sulforhodamine B assay; conditions: SK-OV-3, 48 h, values are per cent of control
[32] = Growth inhibition of human OVCAR4 cells after 48 hrs by sulforhodamine B assay; conditions: OVCAR-4, 48 h; how it was run: as §1

## COc1ccc(/C=C(\C#N)c2ccc3c(c2)OCO3)c2ccccc12
MCF7
  growth, % of control at 10 µM: 12.1%
[1]
  GI50: 3.04 µM
[2]
  GI50: 4.24 µM
[3]
  GI50: 9.34 µM
SK-MEL-28
  GI50: 4.52 µM
[4]
  GI50: 1.57 µM
[5]
  growth, % of control at 10 µM: -21.2%
NCI-H522 [6]
  growth, % of control at 10 µM: 1.4%
[7]
  growth, % of control at 10 µM: 26.8%
[8]
  GI50: 1.51 µM
NCI-H522 [9]
  GI50: 2.37 µM
[10]
  growth, % of control at 10 µM: 10.5%
[11]
  GI50: 2.35 µM
KM12
  GI50: 2.39 µM
MDA-MB-435
  GI50: 0.31 µM
[12]
  GI50: 2.63 µM
[13]
  GI50: 6.24 µM
[14]
  growth, % of control at 10 µM: 45.7%
CCRF-CEM [15]
  GI50: 1.91 µM
[16]
  GI50: 3.71 µM
CCRF-CEM [17]
  growth, % of control at 10 µM: 21.6%
[18]
  GI50: 1.58 µM
[19]
  growth, % of control at 10 µM: 34%
U-251
  growth, % of control at 10 µM: 18.7%
[20]
  growth, % of control at 10 µM: 5.3%
MDA-MB-468 [21]
  GI50: 0.51 µM
NCI-H23
  GI50: 5.09 µM
MDA-MB-468 [22]
  growth, % of control at 10 µM: -14.5%
Malme-3M
  growth, % of control at 10 µM: 37.9%
[23]
  GI50: 1.61 µM
M14
  GI50: 1.68 µM
[24]
  growth, % of control at 10 µM: 43.8%
[25]
  GI50: 3.85 µM
[26]
  growth, % of control at 10 µM: 7.8%
[27]
  GI50: 0.75 µM
[28]
  growth, % of control at 10 µM: 41%
MDA-MB-231
  GI50: 2.43 µM
[29]
  growth, % of control at 10 µM: 36.1%
T47D
  growth, % of control at 10 µM: 38.2%
[30]
  GI50: 2.06 µM
[31]
  growth, % of control at 10 µM: 26.9%
[32]
  GI50: 3.79 µM

## N#C/C(=C\c1cccc2ccccc12)c1ccc2c(c1)OCO2
MCF7
  growth, % of control at 10 µM: 26.1%
[1]
  GI50: 5.52 µM
[2]
  GI50: 6.29 µM
[3]
  GI50: 8.99 µM
SK-MEL-28
  GI50: 5.84 µM
[4]
  GI50: 3.5 µM
[5]
  growth, % of control at 10 µM: 46.8%
NCI-H522 [6]
  growth, % of control at 10 µM: 47.6%
[8]
  GI50: 2.63 µM
NCI-H522 [9]
  GI50: 2.89 µM
[10]
  growth, % of control at 10 µM: 36.5%
[11]
  GI50: 3.58 µM
KM12
  GI50: 3.77 µM
MDA-MB-435
  GI50: 0.43 µM
[12]
  GI50: 3.54 µM
[13]
  GI50: 6.48 µM
[14]
  growth, % of control at 10 µM: 68.8%
CCRF-CEM [15]
  GI50: 3.65 µM
[16]
  GI50: 4.99 µM
CCRF-CEM [17]
  growth, % of control at 10 µM: 52.3%
[18]
  GI50: 2.71 µM
[19]
  growth, % of control at 10 µM: 71%
U-251
  growth, % of control at 10 µM: 47.3%
[20]
  growth, % of control at 10 µM: 77%
MDA-MB-468 [21]
  GI50: 2.11 µM
NCI-H23
  GI50: 6.45 µM
MDA-MB-468 [22]
  growth, % of control at 10 µM: 25.9%
Malme-3M
  growth, % of control at 10 µM: 73.3%
[23]
  GI50: 2.58 µM
M14
  GI50: 3.13 µM
[24]
  growth, % of control at 10 µM: 78.2%
[25]
  GI50: 4.49 µM
[27]
  GI50: 1.77 µM
[28]
  growth, % of control at 10 µM: 103%
MDA-MB-231
  GI50: 5.11 µM
[29]
  growth, % of control at 10 µM: 80.1%
T47D
  growth, % of control at 10 µM: 67.9%
[30]
  GI50: 4.18 µM
[31]
  growth, % of control at 10 µM: 61.9%
[32]
  GI50: 8.25 µM
